# Results pooled from the literature.
# Lines come from different studies, so protocols differ.
# Organism: Plasmodium falciparum
# Observed: parasite growth
Compound,technique,strain,time,notes,EC50 [µM]
C[C@@H]1C[C@@H]([C@H](O)CC2CC(=O)NC(=O)C2)C(=O)[C@@H](C)C1,SYBR Green,3D7,,blood stage,0.2
Cc1noc(-c2cccs2)c1C(=O)NCCc1cccc(Cl)c1,SYBR Green,3D7,,,0.313
O=S(=O)(c1ccc(-c2ccc3ncnc(Nc4ccc(OCc5ccccc5)c(Cl)c4)c3c2)cc1)N1CCOCC1,SYBR Green,W2,,"drug-resistant strain, blood stage",0.72
COc1cc2[nH]c(C)c(-c3ccc(Oc4ccc(OC(F)(F)F)cc4)cc3)c(=O)c2cc1Cl,SYBR Green,D6,72 h,blood stage,0.0009
CN1CCN(S(=O)(=O)c2ccc(-c3ccc4ncnc(Nc5ccc(OCc6cccc(F)c6)c(Cl)c5)c4c3)cc2)CC1,SYBR Green,W2,,"drug-resistant strain, blood stage",0.044
N#Cc1c(F)cccc1N1CCN(c2ccc(O)cc2)CC1,SYBR Green,3D7,72 h,,> 12.5
Cc1cc(N[C@H]2CCc3ccc(Cl)cc3C2)n2nc(C(C)(F)F)nc2n1,,K1,,"drug-resistant strain, blood stage",0.0017
OC(c1cc(C(F)(F)F)nc2c(C(F)(F)F)cccc12)C1CCCCN1 (stereo not shown),SYBR Green,3D7,,,0.0203
Cc1cc(NC2Cc3cc(F)c(F)cc3C2)n2nc(C(C)(F)F)nc2n1,,DD2,,"drug-resistant strain, blood stage",0.043
CCN(CC)CCCC(C)Nc1ccnc2cc(Cl)ccc12 (stereo not shown),SYBR Green,D6,72 h,blood stage,0.0091
